Screening data (PubChem)
Rpn11 inh = Rpn11 (PSMD14) deubiquitinase inhibitors, primary screen, biochemical, fluorescence polarization, uHTS. 360,000 tested, 0.59% active. human 26S proteasome, Ub4-pepOG fluorescence polarization; 20S core pre-blocked with epoxomicin. inhibition, % at 20 µM. 26S proteasome non-ATPase regulatory subunit 14 (Homo sapiens), O00487. AID 588493, 2011;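 active means inhibition at 20 µM, scaled to each plate's controls, above about 33%, limit read from the data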
Target sequence (O00487 whole entry, looked up): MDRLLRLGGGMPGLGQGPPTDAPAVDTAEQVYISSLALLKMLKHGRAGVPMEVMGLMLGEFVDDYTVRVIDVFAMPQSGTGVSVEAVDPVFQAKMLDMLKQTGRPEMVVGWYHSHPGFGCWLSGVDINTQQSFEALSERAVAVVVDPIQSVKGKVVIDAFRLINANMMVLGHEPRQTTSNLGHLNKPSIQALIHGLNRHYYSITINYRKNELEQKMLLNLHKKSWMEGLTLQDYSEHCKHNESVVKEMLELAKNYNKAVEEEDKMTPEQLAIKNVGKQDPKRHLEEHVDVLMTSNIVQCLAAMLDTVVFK
MT1-MMP act inh = blockers of MT1-MMP proenzyme processing, primary screen, HT1080 RFP-PRO-GFP cells, GFP/RFP fluorescence | Matrix metalloproteinase-14 (Homo sapiens), P50281 | GFP/RFP ratio fluorescence, overnight; percent of plate control window, DMSO zero | GFP/RFP ratio change, % at 20 µM | 360,000 tested, 0.061% active | AID 651647, 2012;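 active means GFP/RFP ratio change of at least 30% with cell ATP level not reduced by more than half and red fluorescence within 50% of control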
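Read-out: GFP/RFP fluorescence ratio; Test system: RFP-PRO-GFP reporter HT1080 cells; Compound dosing: single-point 20 µM compound, 1% DMSO; Times: overnight compound exposure at 37 °C.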
SKN-1 block = suppressors of acrylamide-induced Pgst-4::GFP reporter in worms, primary screen, SKN-1 inhibitor project, whole organism, uHTS, GFP/RFP fluorescence ratio, strain VP596. AID 624304, 2012. 360,000 tested, 0.49% active. inhibition, % at 21.8 µM. C. elegans VP596 Pgst-4::GFP/RFP ratio, 24 h;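 active means interference check ratio from 0.5 to 1.5 plus GFP to RFP signal ratio inhibition reaching or exceeding a fixed threshold, cut at about 30% in these data, passing the limit was not always enough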
CSN inh = inhibitors of CSN-mediated cullin deneddylation, primary screen, biochemical, fluorescence polarization, uHTS; 360,000 tested, 0.38% active; COP9 signalosome complex subunit 5 (Homo sapiens), Q92905; Purified CSN, SCF-Nedd8-OG deneddylation; inhibition, % at 12.5 µM;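 active means pattern-corrected inhibition above about 35%, with an unprinted fluorescence ratio check between 0.5 and 1.5, limit read from the data, passing the limit was not always enough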;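 further: 0% = enzyme with substrate and 100% = substrate without enzyme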
Target sequence (Q92905 whole entry, looked up, one chain of several): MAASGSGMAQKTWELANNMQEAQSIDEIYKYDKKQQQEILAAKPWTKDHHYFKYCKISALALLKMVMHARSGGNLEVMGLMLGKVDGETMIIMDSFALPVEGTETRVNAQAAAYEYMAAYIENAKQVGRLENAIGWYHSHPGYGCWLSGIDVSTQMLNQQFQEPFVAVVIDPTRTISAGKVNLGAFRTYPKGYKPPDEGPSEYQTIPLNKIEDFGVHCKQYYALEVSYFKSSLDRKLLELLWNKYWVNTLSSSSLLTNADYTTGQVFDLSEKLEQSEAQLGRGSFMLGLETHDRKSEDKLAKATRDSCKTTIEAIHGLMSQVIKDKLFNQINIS
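Assay system: purified human Csn5 enzyme expressed in HEK293T cells; measure: % inhibition; also added: SCFSkp2-Nedd8OG substrate at 10 nM final; technique: fluorescence polarization; times: reaction 90 min, room temperature; medium: Tris buffer pH 7.5, NaCl, DTT, Tween-20, trehalose, ovalbumin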
SUMO1 PPI mod = modulators of SUMO1 protein-protein interactions, primary screen, biochemical, uHTS. Small ubiquitin-related modifier 1 (Homo sapiens), P63165. SUMO1 binding to a labelled peptide, TR-FRET, 1 h. inhibition, % at 20 µM. 360,000 tested, 0.33% active. AID 602429, 2012; in the data active means inhibition above about 37%
DNMT1 inh = human DNMT1 methyltransferase inhibitors, primary screen, biochemical, molecular beacon, fluorescence, HinP1I cleavage, uHTS; DNA (cytosine-5)-methyltransferase 1 (Homo sapiens), P26358; inhibition (reported as % activation of signal), % at 10 µM; 360,000 tested, 0.83% active; AID 588458, 2011; in the data active means inhibition above about 50%
Beacon interf DR = spectral interference with molecular beacon fluorescence, dose response, artefact control for DNMT1 inhibitor project, biochemical, fluorescent molecular beacon | 200 tested, under 10 active | shares compounds with DNMT1 inh | spectral interference counter-screen | AID 602382, 2012 | IC50, µM; call rule not given here
DNMT1 confirm = DNMT1 methyltransferase inhibitor retest, confirmation, biochemical, molecular beacon, fluorescence, single concentration; shares compounds with DNMT1 inh; DNMT1 molecular beacon HinP1I cleavage; inhibition, % at 10 µM; 2,300 tested, 8% active;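 active means average inhibition of at least 30% in the single-concentration confirmation test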
Beacon interf = shows spectral interference in the DNMT1 beacon assay; shares compounds with DNMT1 inh; DNMT1 molecular beacon spectral interference counterscreen, fluorescence 485/520; activation (fluorescence interference), % at 10 µM; 2,300 tested, 1% active; AID 602387;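 active means activation of at least 30% at 10 µM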;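 further: DNMT1 catalytic domain with a HinP1I cleavage step and a FAM/dabcyl DNA beacon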
The depositor's hits bear a star; · = no result shown; + = active, no number. This is a sample that favours compounds with a hit; in the whole collection about 2.3% have one here.

SMILES	Rpn11 inh	MT1-MMP act inh	SKN-1 block	CSN inh	SUMO1 PPI mod	DNMT1 inh	DNMT1 confirm	Beacon interf	others
O=C(NNC(=O)c1cc2cc3ccccc3nc2s1)c1cccc(Cl)c1	2.5	0.2	-28.5	22.8	-2.5	78.4*	2.3	1.1
O=C(NCCCN1CCOCC1)c1ccccc1N1C(=O)[C@@H]2Cc3c([nH]c4ccccc34)C(c3ccccc3)N2C1=O (stereo partly drawn)	4.8	-0.2	-9.4	1.1	1.8	-2.7	·	·
C(=N\C(/N=C/c1ccco1)c1ccco1)/c1ccco1	-10.7	-3.2	24.5	25.1	14.1	71.2*	1.2	0.9
CC(C)c1nnc(NC(=O)c2cccc(-n3cnnn3)c2)s1	-6.6	1.8	-8.8	-1.8	3.7	-1.5	·	·
CC(=O)c1ccc(NC(=O)c2ccc(CNc3c(N4CCCC4)c(=O)c3=O)cc2)cc1	1.2	3.2	16.8	-1.3	-0.5	1.2	·	·
Cc1cccc(CC(=O)NCCN2CCCCC2)c1	-1.3	-1.1	-26.2	-2.0	0.5	56.6*	-1.1	1.8
OC(c1ccccc1)C(Nc1ccccn1)c1ccccc1 (stereo not drawn)	-1.6	1.0	-9.9	-2.7	-0.2	55.0*	1.7	7.7
O=C(NC1=NCCS1)C1CCN(S(=O)(=O)c2cc([N+](=O)[O-])ccc2Cl)CC1	-21.8	4.5	5.1	8.6	-20.8	75.9*	2.0	-1.6
Cc1nc(C)c(C(=O)Nc2nc3c(C)cccc3s2)o1	2.3	-5.3	7.6	19.3	16.5	78.9*	9.7	-0.5
Cc1ccc2cc3c(N)c4c(C)ccc(C)c4nc3nc2c1	-64.7	-29.8	17.0	-12.3	-13.0	72.2*	25.0	-8.3	Beacon interf DR=>99
Cc1sc2ncnc(SCC(=O)NC(=O)NCc3ccco3)c2c1C	9.6	-2.3	9.0	10.0	3.8	69.3*	2.4	2.2
O=c1oc2c3c4c(cc2s1)CCCN4CCC3	-63.9	-53.1	6.2	-5.4	9.2	85.3*	-3.2	-2.5
CC1Nc2ncnc(N3CCc4ccccc4C3)c2N(Cc2ccccc2)C1=O (stereo not drawn)	2.8	2.4	2.3	2.9	1.7	-10.9	·	·
COc1ccc(C(=O)OCC(=O)Nc2ncc([N+](=O)[O-])s2)cc1OC	13.8	1.3	-7.5	29.9	28.1	99.4*	86.4*	-4.1	Beacon interf DR=>99
O=C(c1ccc2[nH]c3c(c2c1)CCCC3)N1CCN(c2ccc(F)cc2)CC1	10.8	7.5	14.2	2.9	1.0	59.4*	1.4	5.6
C[C@H]1COc2cc(N3CCC[C@H]3CO)ccc2S(=O)(=O)N1	·	3.6	15.8	4.2	-1.2	·	·	·
COc1ccccc1N1CCN(C(=O)c2ccc3[nH]c4c(c3c2)CCCC4)CC1	8.2	-0.8	8.1	-10.3	-3.0	-2.4	·	·
CCOC1=C2CN(S(=O)(=O)c3ccc(C)cc3)C(c3cccc(Cl)c3)CC2NC(c2ccccc2)C1 (stereo not drawn)	·	-1.7	3.4	-1.9	2.0	·	·	·
O=C(OCc1cc(=O)n2c(n1)sc1ccccc12)c1ccc2c(=O)n3c(nc2c1)CCC3	8.0	-3.0	2.7	36.1*	29.0	101.7*	6.0	-1.1
C=CC[C@H](CC(=O)NCCO)C(=O)NC[C@H](OC(=O)[C@@H](CC=C)Cc1ccc(F)cc1)c1ccccc1	-0.3	1.8	-1.9	2.4	0.8	-0.3	·	·
O=C(COC(=O)c1cc2c(s1)CCC2)Nc1ccc(F)cc1	-9.5	-11.1	-9.6	14.9	-1.7	65.8*	25.6	-1.6	Beacon interf DR=>99
COc1ccc(/C=C/C(=O)Nc2sc3c(c2C(=O)NCc2cccnc2)CCCC3)cc1	15.9	0.0	6.6	0.5	-3.9	-14.1	·	·
O=S(=O)(c1ccccc1)c1nc(-c2ccco2)oc1NCCN1CCOCC1	9.9	-0.7	25.4	1.3	-5.7	-3.5	·	·
CCCCN1C(=O)C(CC(=O)NCCCCc2ccccc2)CC(C(=O)N2CCCCCC2)=C1C (stereo not drawn)	·	3.7	13.8	-3.9	-2.4	·	·	·
O=C(N[C@H]1CC[C@H](CCNS(=O)(=O)c2ccc(Cl)cc2)O[C@@H]1CO)c1cccc(F)c1	·	4.2	5.7	5.3	-0.8	·	·	·
SMILES	Rpn11 inh	MT1-MMP act inh	SKN-1 block	CSN inh	SUMO1 PPI mod	DNMT1 inh	DNMT1 confirm	Beacon interf	others
O=C(C[C@H]1C[C@@H]2c3cc(NC(=O)Nc4ccccc4F)ccc3O[C@@H]2[C@H](CO)O1)NCc1ccccn1	6.9	4.6	-0.5	-0.8	1.2	3.0	·	·
COc1cccc(-n2c(-c3ccc4[nH]c(C)c(C)c4c3)n[nH]c2=S)c1	5.1	2.9	-9.2	-4.2	6.8	-9.3	·	·
C=CCn1c(NC(=O)c2ccccc2Cl)c(C#N)c2nc3ccccc3nc21	33.7	-68.5	16.9	56.8*	53.0*	63.9*	-1.2	-3.6
COc1ccc2[nH]c(C)c(-c3csc(N)n3)c2c1	25.4	6.7	-3.6	6.1	5.6	81.9*	2.2	9.2
CCc1ccc(NC(=O)CNS(=O)(=O)c2c(C)noc2C)cc1	-2.2	-0.7	-18.4	0.0	10.4	68.5*	2.8	0.8
CCn1c(CC(=O)Nc2ccccc2F)nnc1SCC(=O)N1CCN(c2ccccc2)CC1	0.9	-2.5	-3.6	0.8	-2.1	76.9*	1.3	1.2
